SUMO HTRF inh: inhibitors of human SUMOylation (UBC9); P63279; HTRF SUMOylation assay, SAE1/SAE2 + UBC9, in vitro; inhibition, % at 35 µM; 290,000 tested, 0.36% active; in the data active = inhibition above about 50%, passing the limit was not always enough
Target sequence (P63279 whole entry, looked up): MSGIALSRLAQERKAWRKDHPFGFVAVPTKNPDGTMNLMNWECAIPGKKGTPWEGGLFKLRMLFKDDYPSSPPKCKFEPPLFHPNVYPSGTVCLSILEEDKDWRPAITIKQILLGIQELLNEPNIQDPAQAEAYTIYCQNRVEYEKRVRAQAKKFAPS
TDP2 inh: TDP2 (human) inhibition, absorbance primary screen. inhibition, % at 12.8 µM. recombinant TDP2, T5PNP hydrolysis, p-nitrophenol absorbance 415 nm. O95551. 370,000 tested, 0.34% active;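 active = inhibition above the mean of all tested compounds plus 3 SD, set per campaign, cut at about 25% in these data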
Target sequence (O95551 whole entry, looked up): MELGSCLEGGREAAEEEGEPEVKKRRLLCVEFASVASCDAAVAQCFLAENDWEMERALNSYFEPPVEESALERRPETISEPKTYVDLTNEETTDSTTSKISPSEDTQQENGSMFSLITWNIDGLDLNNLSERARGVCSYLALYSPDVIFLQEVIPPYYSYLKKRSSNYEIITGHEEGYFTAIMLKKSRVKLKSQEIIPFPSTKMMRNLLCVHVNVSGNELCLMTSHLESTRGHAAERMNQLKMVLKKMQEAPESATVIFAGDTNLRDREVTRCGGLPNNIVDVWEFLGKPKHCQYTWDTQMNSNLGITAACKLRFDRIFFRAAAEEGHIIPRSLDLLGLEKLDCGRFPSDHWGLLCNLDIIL
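Read-out basis: percent inhibition. System: recombinant human TDP2. Buffer or medium: Mg2+-containing Tris-HCl buffer, pH 7.5. Repeats: single replicate. Timing: reaction 2 h, 37 °C. Benchmarks: high control without enzyme, low control DMSO plus TDP2. Probe or stimulus: 5 mM T5PNP. Doses: 12.8 µM only. Measured by: epi absorbance of p-nitrophenol freed from T5PNP by hydrolysis.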
Apaf-1 inh: human Apaf-1 inhibition | O14727 | AID 489030 | reconstituted apoptosome caspase-3 activity, DEVD-Rh110 fluorescence | 330,000 tested, 0.71% active | inhibition, % at 20 µM; active = inhibition of at least 40% at 20 µM
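detection = Rh110 fluorescence intensity | test system = biochemical Apaf-1 apoptosome reconstitution | also added = cytochrome c and DEVD-Rh110 substrate | schedule = 30 min plus 50 min, RT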
GSTO1 counter: GSTO1 inhibition, counter-screen for RBBP9 inhibitors | P78417 | recombinant GSTO1, activity-based probe fluorescence polarization | inhibition, % at 5.96 µM | 300,000 tested, 1.1% active | AID 1974;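 active = inhibition above the campaign mean inhibition plus 3 SD, cut at about 35% in these data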
Target sequence (P78417 whole entry, looked up): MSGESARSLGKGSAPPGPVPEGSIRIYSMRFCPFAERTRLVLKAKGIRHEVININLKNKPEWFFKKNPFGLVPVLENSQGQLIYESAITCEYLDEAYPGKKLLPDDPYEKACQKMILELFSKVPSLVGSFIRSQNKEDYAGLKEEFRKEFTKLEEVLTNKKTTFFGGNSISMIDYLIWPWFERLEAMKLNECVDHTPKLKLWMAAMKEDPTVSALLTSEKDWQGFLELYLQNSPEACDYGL
PAD4 inh: PAD4 (human) enzyme inhibition; 330,000 tested, 0.41% active; inhibition, % at 6.36 µM; recombinant PAD4, RCA probe fluorescence polarization; Q9UM07;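 active = percent inhibition above a cutoff equal to the mean of all tested compounds plus 3 SD, cut at about 15% in these data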
JMJD2C inh: human JMJD2C demethylase inhibition. Q9H3R0. GST-JMJD2C(1-420) H3K9me3 demethylation, DELFIA europium. inhibition, % at 2.35 µM. 330,000 tested, 0.069% active. AID 2099;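 active = more than half of a compound's replicate wells show inhibition beyond 50%, single wells judged on their own value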;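 also: signal counts dimethyl H3K9 product captured on neutravidin plate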
Large screens that a line does not name were inactive. Sampled rows, rich in hits. Any-hit rate of the full collection: about 1.6%.

Cc1ccc(-n2nc(C)c(NC(=O)CCl)c2C)cc1	GSTO1 counter 84
COc1cccc2c(NCc3ccccc3)nc(-n3c(N)nc4ccccc43)nc12	none (no result: SUMO HTRF inh, Apaf-1 inh, GSTO1 counter, PAD4 inh, JMJD2C inh)
Cc1ccccc1-c1nnc(SCCOc2ccc3c(C)cc(=O)oc3c2)o1	GSTO1 counter 36
Cc1ccc(-c2nn(-c3ccccc3)cc2CO)cc1	none
COc1ccc(CNC(=O)O[C@H]2CC[C@@]34CCCN3C(=O)CCC[C@H]4C2)cc1OC	none (no result: SUMO HTRF inh, Apaf-1 inh, GSTO1 counter, PAD4 inh, JMJD2C inh)
CCOc1ccc(Nc2nc(N)nc(CN3CCN(c4ccccc4F)CC3)n2)cc1	none
O=C1NC(=O)[C@@H]2C3c4ccccc4C=CN3[C@H](C(=O)c3cccs3)[C@H]12 (stereo partly drawn)	Apaf-1 inh 47, GSTO1 counter 35 (no result: TDP2 inh)
CC(=O)Nc1c(C)nn(-c2ccc([N+](=O)[O-])cc2)c1C	none
COc1cc(OC)c2c(-c3ccccc3)cc(=O)oc2c1C(CCN1CCCC1)c1ccc2c(c1)OCO2 (stereo not drawn)	Apaf-1 inh 49
CN(C)S(=O)(=O)c1cccc(NC(=S)N/N=C/c2ccc(O)c(O)c2O)c1	SUMO HTRF inh 52 (no result: Apaf-1 inh, GSTO1 counter, PAD4 inh)
CN(C)Cc1nc2ccccc2c(=O)n1Cc1nc(-c2cc3ccccc3o2)cs1	none
CCc1ccc(C(=O)Cn2ncc(Cl)c(Cl)c2=O)cc1	none
O=C1C(NS(=O)(=O)c2cccs2)=C(N2CCOCC2)C(=O)c2ccccc21	none
O=C1CSc2ccc(C(=O)N3CCCC(C(=O)N4CCCN(Cc5ccccc5)CC4)C3)cc2N1 (stereo not drawn)	none (no result: SUMO HTRF inh, Apaf-1 inh, GSTO1 counter, PAD4 inh, JMJD2C inh)
CC(C(=O)NCC1CCCCC1)N1CCN(S(=O)(=O)/C=C/c2ccccc2)CC1 (stereo not drawn)	GSTO1 counter 35
Brc1ccc(C2Nc3cccc4cccc(c34)N2)cc1	none (no result: SUMO HTRF inh, Apaf-1 inh, GSTO1 counter, PAD4 inh, JMJD2C inh)
O=C(CCl)Nc1cccc(S(=O)(=O)N2CCCCCC2)c1	GSTO1 counter 91
O=c1c2ccccc2n(Cc2ccno2)n1[C@@H](Cc1ccccc1)Cn1cc(-c2ccc(-c3ccccc3)cc2)nn1	none (no result: SUMO HTRF inh, Apaf-1 inh, GSTO1 counter, PAD4 inh, JMJD2C inh)
O=C(c1cc(Cl)cc(Cl)c1)N1CC[C@H]2[C@H](CCCN2Cc2ccc(F)cc2)C1	none (no result: SUMO HTRF inh, Apaf-1 inh, GSTO1 counter, PAD4 inh, JMJD2C inh)
CCOc1ccc(S(=O)(=O)N2CCOCC2)cc1NC(=O)C1CSC2(C)CCC(=O)N12 (stereo not drawn)	none (no result: SUMO HTRF inh)
COCCCNC(=O)/C(C#N)=C/c1ccc(OCC(=O)O)c(OC)c1	GSTO1 counter 41
O=C1/C(=C/c2ccco2)SC(=S)N1C1CCS(=O)(=O)C1 (stereo not drawn)	SUMO HTRF inh 61
CC(C)(C)c1ccc(-c2nnc3sc(COc4ccccc4)nn23)cc1	none (no result: SUMO HTRF inh, Apaf-1 inh, GSTO1 counter, PAD4 inh, JMJD2C inh)
CCOc1cc(/C=C2\C(=O)N(c3cccc(C(=O)O)c3)N=C2C(F)(F)F)ccc1OCC(=O)Nc1ccccc1OC	SUMO HTRF inh 73 (no result: TDP2 inh)
O=C(c1ccco1)[C@@H]1[C@@H]2C(=O)N(c3ccc(Br)cc3)C(=O)[C@@H]2C2c3ccccc3C=CN21 (stereo partly drawn)	none (no result: Apaf-1 inh, GSTO1 counter, PAD4 inh, JMJD2C inh)
Cc1ccc(-c2nc3cc(N)ccc3o2)cc1	SUMO HTRF inh 52
O=C(NC1CCCCC1)C(c1cccnc1)N(C(=O)CCl)c1cccc(Cl)c1 (stereo not drawn)	GSTO1 counter 96
COc1c(O)c(O)c2oc(-c3ccccc3)cc(=O)c2c1OC	none
O=C(Cc1ccc(Cl)cc1)Nc1cccc(S(=O)(=O)N2CCCCC2)c1	none (no result: SUMO HTRF inh, GSTO1 counter)
CCCCCc1cc(=O)oc2c(C(CCN3CCCC(C)C3)c3ccc4c(c3)OCO4)c(OC)cc(OC)c12 (stereo not drawn)	Apaf-1 inh 66
Cc1ccc2nc3c(cc(S(=O)(=O)c4ccccc4)c(=N)n3Cc3ccco3)c(=O)n2c1	SUMO HTRF inh 80
Cc1ccc(-c2nn(-c3ccccc3)cc2NC(=O)CCl)cc1	GSTO1 counter 69
CN1C(=O)CC(c2ccco2)Sc2ccccc21 (stereo not drawn)	JMJD2C inh inconclusive
Nc1ccc2oc(-c3cccs3)nc2c1	SUMO HTRF inh 56
O=C(CSc1ccc(Cl)cc1)Nc1ccccc1	none (no result: SUMO HTRF inh, Apaf-1 inh, GSTO1 counter, PAD4 inh, JMJD2C inh)
Cc1cccc(Nc2nc(N)nc(CCl)n2)c1C	GSTO1 counter 65
COc1ccccc1/C=N/NC(=O)c1ccc(CN2C(=O)c3cccc4cccc2c34)cc1	SUMO HTRF inh 59
Cc1ccc(NC(=O)Cn2c(=O)oc3cc(S(=O)(=O)N4CCC(C)CC4)ccc32)cc1C	SUMO HTRF inh 50
COc1ccc(-c2nc(C(=O)NCC3CCCO3)cc3c2[nH]c2ccccc23)cc1 (stereo not drawn)	none (no result: JMJD2C inh)
COc1ccc(OC[C@@H](O)CN2CCC(C(O)(c3ccccc3)c3ccccc3)CC2)cc1	none (no result: SUMO HTRF inh, Apaf-1 inh, GSTO1 counter, PAD4 inh, JMJD2C inh)
O=S(=O)(NCCc1ccccc1F)c1cccc(S(=O)(=O)N2CCOCC2)c1	GSTO1 counter 43
O=[N+]([O-])c1ccc(NCCCN2CCC(C(O)(c3ccccc3)c3ccccc3)CC2)cc1	none (no result: SUMO HTRF inh, Apaf-1 inh, GSTO1 counter, PAD4 inh, JMJD2C inh)
CCN1C(=O)/C(=C\c2ccncc2)SC1=S	none
Cc1cc(C)cc(C(=O)OCCN2CCN(C3CN(Cc4cn(Cc5ccc([N+](=O)[O-])cc5)nn4)S(=O)(=O)C3)CC2)c1 (stereo not drawn)	none (no result: SUMO HTRF inh, Apaf-1 inh, GSTO1 counter, PAD4 inh, JMJD2C inh)
c1ccn2c(SCc3cn4ccsc4n3)nnc2c1	JMJD2C inh 51
CN(C)CCOc1ccc(-c2c(-c3ccccc3)sc3ccccc23)cc1	Apaf-1 inh 77 (no result: SUMO HTRF inh, GSTO1 counter)
CCOC(=O)N1CCC(c2nc3ccccc3[nH]2)CC1	JMJD2C inh 53
N=c1c(S(=O)(=O)c2ccccc2)cc2c(=O)n3ccccc3nc2n1Cc1ccco1	SUMO HTRF inh 50
CCc1cc2c(=O)c(Oc3ccccc3F)c(C)oc2c(CN(C)C)c1O	SUMO HTRF inh 64
COC(=O)CCC(=O)OC1(C)C(=O)C2=CN(CCc3c[nH]c4ccccc34)C(c3ccc(OC)cc3)=CC2=C(Br)C1=O (stereo not drawn)	none (no result: SUMO HTRF inh, TDP2 inh)
Cc1ccc(S(=O)(=O)Nc2c(Cl)c(Cl)c(O)c3ccccc23)cc1	SUMO HTRF inh 92, GSTO1 counter 77 (no result: TDP2 inh)
CN=c1sc2c(n1C)C(=O)c1ccccc1C2=O	TDP2 inh 35 (no result: SUMO HTRF inh, Apaf-1 inh, GSTO1 counter, PAD4 inh, JMJD2C inh)
CCCN1CCCc2cc(CN)ccc21	TDP2 inh 66, Apaf-1 inh 84, GSTO1 counter 64, PAD4 inh 28
CCOC(=O)c1[nH]c2ccc(Br)cc2c1NC(=O)CCN1CCCC(C)C1 (stereo not drawn)	Apaf-1 inh 97 (no result: TDP2 inh)
C[C@@H](N)P(=O)(O)C[C@H](Cc1ccccc1)C(=O)O	none (no result: SUMO HTRF inh, Apaf-1 inh, GSTO1 counter, PAD4 inh, JMJD2C inh)
O=C(Oc1cccc(NC(=O)c2ccco2)c1)c1cccc(S(=O)(=O)N2CCCC2)c1	JMJD2C inh 52
CCOc1ccc(Nc2nc(N)nc(CCl)n2)cc1	GSTO1 counter 82
CN1CCN(C2=C(NS(=O)(=O)c3cccs3)C(=O)c3ccccc3C2=O)CC1	none
